Here are results for one compound from ChEMBL document CHEMBL1149444, “Discovery of imidazo[1,2-b][1,2,4]triazines as GABA(A) alpha2/3 subtype selective agonists for the treatment of anxiety” (J Med Chem, 2006).

The source made the active and inactive calls. No cut-off for these calls is given here.

The target of data set [1] is GABA-A receptor; alpha-2/beta-3/gamma-2 (Homo sapiens) (UniProt P18507+P28472+P47869). Description: Efficacy against recombinant human GABAA alpha2 receptor plus beta3gamma2 expressed in L(tk-) cells by whole cell patch clamp method relative to chlordiazepoxide. The format is functional, cell-based. An outline of the steps: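 Whole-cell patch clamp on L(tk-) cells stably expressing human alpha subunit plus beta3gamma2. GABA applied at an EC20-equivalent concentration. Modulation of that current measured across increasing test-compound concentrations. Efficacy is expressed relative to the maximal response to the full agonist chlordiazepoxide, set at 1.00.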

Data set [2] in a line: Plasma clearance in dog at 1 mg/kg, iv or 1 mg/kg, po. Type of data set: ADME, organism-based, Canis lupus familiaris. An outline of the steps:
(§1)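 Pharmacokinetics in rat, dog or rhesus after 1 mg/kg iv and 1 mg/kg po dosing. Plasma clearance (mL/min/kg), half-life (h), volume of distribution (L/kg) and oral bioavailability (%) were derived.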

Data set [3] concerns the target GABA-A receptor; anion channel (Rattus norvegicus) (UniProt O09028+P15431+P18506+P18508+P19969+P20236+P23574+P23576+P28471+P28473+P30191+P62813+P63079+P63138+Q91ZM7+Q9ES14). Kind of data set: Receptor occupancy by displacement of [3H]Ro 15-1788 binding from central Benzodiazepine receptor in rat at 0.3 mg/kg, po. The format is organism-based. The arrangement: dose 0.3 mg/kg. An outline of the steps:
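Central benzodiazepine receptor occupancy in rat after oral dosing, measured by displacement of [3H]Ro15-1788 binding. Plasma concentration was measured at the dose giving 50% occupancy.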

Data set [4] in a line: Half life in dog at 1 mg/kg, iv or 1 mg/kg, po. The note with it: in vivo. The format is ADME, organism-based, Canis lupus familiaris. An outline of the steps:
as §1

Data set [5] concerns the target T1, GABA-A receptor; alpha-2/beta-3/gamma-2 (Homo sapiens, UniProt P18507+P28472+P47869).
T1 sequence (P18507 whole entry): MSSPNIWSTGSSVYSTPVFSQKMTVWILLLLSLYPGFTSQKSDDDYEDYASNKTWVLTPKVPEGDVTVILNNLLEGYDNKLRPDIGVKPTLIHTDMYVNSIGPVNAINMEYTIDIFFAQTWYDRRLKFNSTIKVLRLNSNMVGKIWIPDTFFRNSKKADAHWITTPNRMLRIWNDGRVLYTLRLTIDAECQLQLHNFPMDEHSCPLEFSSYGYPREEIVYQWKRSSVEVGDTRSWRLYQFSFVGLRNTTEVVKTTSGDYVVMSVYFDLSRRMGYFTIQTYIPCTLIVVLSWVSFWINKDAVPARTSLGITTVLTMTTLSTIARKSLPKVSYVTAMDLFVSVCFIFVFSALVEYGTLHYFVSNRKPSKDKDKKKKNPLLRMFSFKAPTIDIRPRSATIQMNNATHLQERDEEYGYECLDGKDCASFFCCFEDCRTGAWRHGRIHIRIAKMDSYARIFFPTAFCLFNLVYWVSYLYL
T1 sequence (P28472 whole entry): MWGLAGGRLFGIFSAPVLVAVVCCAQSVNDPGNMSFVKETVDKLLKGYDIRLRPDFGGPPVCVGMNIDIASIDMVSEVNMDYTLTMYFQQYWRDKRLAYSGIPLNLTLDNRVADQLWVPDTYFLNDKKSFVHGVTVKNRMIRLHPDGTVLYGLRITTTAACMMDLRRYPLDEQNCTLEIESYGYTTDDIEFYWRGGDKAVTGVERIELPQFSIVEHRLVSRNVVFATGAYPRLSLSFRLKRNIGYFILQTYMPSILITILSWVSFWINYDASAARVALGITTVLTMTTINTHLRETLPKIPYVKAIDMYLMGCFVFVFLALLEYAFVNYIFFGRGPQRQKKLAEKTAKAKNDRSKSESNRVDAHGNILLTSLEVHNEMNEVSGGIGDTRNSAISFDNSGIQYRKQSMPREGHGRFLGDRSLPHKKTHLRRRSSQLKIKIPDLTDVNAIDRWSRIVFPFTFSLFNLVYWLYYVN
T1 sequence (P47869 whole entry): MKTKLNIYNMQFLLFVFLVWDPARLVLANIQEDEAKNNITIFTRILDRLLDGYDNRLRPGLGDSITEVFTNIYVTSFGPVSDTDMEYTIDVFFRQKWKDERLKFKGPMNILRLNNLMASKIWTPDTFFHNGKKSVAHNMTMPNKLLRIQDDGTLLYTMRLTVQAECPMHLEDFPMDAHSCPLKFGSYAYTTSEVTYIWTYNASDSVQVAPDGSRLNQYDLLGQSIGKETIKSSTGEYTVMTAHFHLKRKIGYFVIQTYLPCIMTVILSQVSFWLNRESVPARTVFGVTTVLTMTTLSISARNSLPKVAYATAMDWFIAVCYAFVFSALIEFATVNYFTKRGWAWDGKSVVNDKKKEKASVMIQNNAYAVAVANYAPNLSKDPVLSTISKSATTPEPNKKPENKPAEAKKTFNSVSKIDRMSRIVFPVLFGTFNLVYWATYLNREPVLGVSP
Description: Displacement of [3H] Ro15-1788 from recombinant human GABAA alpha2 receptor plus beta-3-gamma-2 expressed in L(tk-) cells. The format is cell-based.

Another data set has as its system Mus musculus. Description: Impairment in mouse rotarod assay upto 10 mg/kg, po. The format is functional, organism-based. The arrangement: dose 10 mg/kg. An outline of the steps:
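Mouse rotarod test for sedation or myorelaxation after oral dosing up to 10 mg/kg. n = 8 per group. Significance versus vehicle at p < 0.05.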

Data set [6] is described as follows: Volume of distribution in rhesus at 1 mg/kg, iv or 1 mg/kg, po. The format is ADME, organism-based, Macaca mulatta. The note with it: rhesus monkey, in vivo, read-out: Vdss. An outline of the steps: as §1
Data set [7] can be described thus: Oral bioavailability in rat at 1 mg/kg, iv or 1 mg/kg, po. Type of data set: ADME, organism-based. The note with it: in vivo. An outline of the steps:
as §1

For the compound `CC(C)(O)c1cnn2c(-c3ccc(F)c(-c4c(F)cccc4C#N)c3)cnc2n1`, the Efficacy in data set [1] amounted to 0.38%. For the same compound, in data set [2], the clearance was determined as 4.6 mL/min/kg. Besides, the Activity in data set [3] is 50%. This compound also gave a half-life in data set [4] of 6.5 h. For the same compound, the inhibition constant (Ki) in data set [5] worked out at 1.8 nM. Moreover, the result in the data set on Mus musculus was inactive. For the same compound, the Vd in data set [6] is 2.1 L/kg. This compound also yielded a bioavailability in data set [7] of 77%.
